Data from ChEMBL document CHEMBL4765243, “Discovery of Novel Bromophenol-Thiosemicarbazone Hybrids as Potent Selective Inhibitors of Poly(ADP-ribose) Polymerase-1 (PARP-1) for Use in Cancer” (J Med Chem, 2019).

System: not listed separately
Test: Selectivity index, ratio of IC50 for inhibition of human recombinant N-terminal GST-tagged PARP-2 to IC50 for inhibition of human recombinant GST-tagged PARP-1
Conditions: not given

| SMILES | Ratio IC50 |
| --- | --- |
| COc1cc(/C=N/NC(=S)NCCCN2CCOCC2)c(Br)c(Br)c1OC | > 5.37 |
| CCOC(=O)c1ccc(NC(=S)N/N=C/c2cc(OC)c(OC)c(Br)c2Br)cc1 | > 17.2 |
| COc1cc(/C=N/NC(N)=S)c(Br)c(Br)c1O | > 3.94 |

Biological target: T1, Poly [ADP-ribose] polymerase 1 (Homo sapiens, UniProt P09874)
T1 sequence (P09874 whole entry): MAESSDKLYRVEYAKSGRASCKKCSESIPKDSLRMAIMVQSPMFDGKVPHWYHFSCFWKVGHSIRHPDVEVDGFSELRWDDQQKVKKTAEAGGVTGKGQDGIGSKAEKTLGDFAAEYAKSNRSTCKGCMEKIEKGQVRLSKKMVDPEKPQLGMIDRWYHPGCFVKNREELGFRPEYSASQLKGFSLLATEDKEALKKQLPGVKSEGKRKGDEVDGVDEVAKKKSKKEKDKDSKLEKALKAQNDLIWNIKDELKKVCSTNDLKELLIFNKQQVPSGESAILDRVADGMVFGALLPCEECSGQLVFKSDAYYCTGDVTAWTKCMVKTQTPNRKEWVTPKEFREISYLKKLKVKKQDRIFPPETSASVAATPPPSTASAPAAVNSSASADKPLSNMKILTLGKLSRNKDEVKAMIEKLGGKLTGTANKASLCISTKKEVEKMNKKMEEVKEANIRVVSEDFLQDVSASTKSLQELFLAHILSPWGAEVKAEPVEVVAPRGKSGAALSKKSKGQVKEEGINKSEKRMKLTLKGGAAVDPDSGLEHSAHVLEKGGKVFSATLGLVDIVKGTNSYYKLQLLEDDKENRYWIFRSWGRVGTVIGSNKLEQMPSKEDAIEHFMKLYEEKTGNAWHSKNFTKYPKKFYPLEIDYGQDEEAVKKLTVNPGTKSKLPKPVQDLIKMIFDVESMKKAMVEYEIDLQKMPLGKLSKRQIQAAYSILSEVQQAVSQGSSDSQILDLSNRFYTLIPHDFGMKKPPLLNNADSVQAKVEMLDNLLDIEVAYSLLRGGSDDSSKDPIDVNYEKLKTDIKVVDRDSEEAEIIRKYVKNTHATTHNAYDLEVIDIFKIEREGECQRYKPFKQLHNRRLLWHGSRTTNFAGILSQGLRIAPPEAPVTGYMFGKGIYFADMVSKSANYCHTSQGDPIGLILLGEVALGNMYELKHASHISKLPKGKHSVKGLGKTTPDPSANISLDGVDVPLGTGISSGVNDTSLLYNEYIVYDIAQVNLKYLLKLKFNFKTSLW
Test: Inhibition of human recombinant GST-tagged PARP-1 expressed in Escherichia coli assessed as reduction in NAD+-dependent ADP ribosylation incubated for 30 mins in presence and NAD by resazurin dye based fluorescence analysis
Conditions: not given

| SMILES | IC50 [µM] |
| --- | --- |
| COc1cc(/C=N/NC(=S)NCCCN2CCOCC2)c(Br)c(Br)c1OC | 0.186 |
| CCOC(=O)c1ccc(NC(=S)N/N=C/c2cc(OC)c(OC)c(Br)c2Br)cc1 | 0.0583 |
| COc1cc(/C=N/NC(N)=S)c(Br)c(Br)c1O | 0.254 |

System: SK-OV-3
Test: Antiproliferative activity against human SK-OV-3 cells assessed as cell growth inhibition incubated for 48 hrs by MTT assay
Type: functional, cell-based
Conditions: SK-OV-3, 48 h
Outline: (§1)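 Cells seeded in 96-well plates and exposed to compounds for 48 h; viability read by MTT. Each experiment repeated three times. SK-OV-3 grown in McCOY's 5A, Bel-7402 and HL-7702 in RPMI-1640, HepG2 in DMEM, Caco-2 in MEM.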

| SMILES | IC50 [µM] |
| --- | --- |
| COc1cc(/C=N/NC(=S)NCCCN2CCOCC2)c(Br)c(Br)c1OC | 18.2 |
| O=C(c1cc(Cc2n[nH]c(=O)c3ccccc23)ccc1F)N1CCN(C(=O)C2CC2)CC1 [OLAPARIB] | 3.15 |
| CCOC(=O)c1ccc(NC(=S)N/N=C/c2cc(OC)c(OC)c(Br)c2Br)cc1 | 15.6 |
| COc1cc(/C=N/NC(=S)Nc2ccc(Cl)cc2)c(Br)c(Br)c1OC | 15.3 |
| CCOC(=O)c1ccc(NC(=S)N/N=C/c2cc(Br)c(OC)c(OC)c2)cc1 | 13.7 |
| Oc1cc(/C=N/NC(=S)Nc2ccccc2)cc(Br)c1O | 14 |

System: Caco-2
Test: Antiproliferative activity against human Caco-2 cells assessed as cell growth inhibition at 20 uM incubated for 48 hrs by MTT assay relative to control
Type: functional
Conditions: not given

| SMILES | inhibition at 20 µM [%] |
| --- | --- |
| COc1cc(/C=N/NC(=S)NCCCN2CCOCC2)c(Br)c(Br)c1OC | 45.9 |
| CCOC(=O)c1ccc(NC(=S)N/N=C/c2cc(OC)c(OC)c(Br)c2Br)cc1 | 76.5 |
| COc1cc(/C=N/NC(=S)Nc2ccc(Cl)cc2)c(Br)c(Br)c1OC | 44.8 |
| CCOC(=O)c1ccc(NC(=S)N/N=C/c2cc(Br)c(OC)c(OC)c2)cc1 | 55.5 |
| Oc1cc(/C=N/NC(=S)Nc2ccccc2)cc(Br)c1O | 72 |
| COc1cc(/C=N/NC(N)=S)c(Br)c(Br)c1O | 24.9 |

System: HepG2
Test: Antiproliferative activity against human HepG2 cells assessed as cell growth inhibition at 20 uM incubated for 48 hrs by MTT assay relative to control
Type: functional
Conditions: not given

| SMILES | inhibition at 20 µM [%] |
| --- | --- |
| COc1cc(/C=N/NC(=S)NCCCN2CCOCC2)c(Br)c(Br)c1OC | 40.2 |
| CCOC(=O)c1ccc(NC(=S)N/N=C/c2cc(OC)c(OC)c(Br)c2Br)cc1 | 73 |
| COc1cc(/C=N/NC(=S)Nc2ccc(Cl)cc2)c(Br)c(Br)c1OC | 62.7 |
| CCOC(=O)c1ccc(NC(=S)N/N=C/c2cc(Br)c(OC)c(OC)c2)cc1 | 59.3 |
| Oc1cc(/C=N/NC(=S)Nc2ccccc2)cc(Br)c1O | 67.9 |
| COc1cc(/C=N/NC(N)=S)c(Br)c(Br)c1O | 50.8 |

System: Caco-2
Test: Antiproliferative activity against human Caco-2 cells assessed as cell growth inhibition incubated for 48 hrs by MTT assay
Type: functional, cell-based
Conditions: Caco-2, 48 h
Outline: as §1

| SMILES | IC50 [µM] |
| --- | --- |
| COc1cc(/C=N/NC(=S)NCCCN2CCOCC2)c(Br)c(Br)c1OC | 15.9 |
| O=C(c1cc(Cc2n[nH]c(=O)c3ccccc23)ccc1F)N1CCN(C(=O)C2CC2)CC1 [OLAPARIB] | 65.5 |
| CCOC(=O)c1ccc(NC(=S)N/N=C/c2cc(OC)c(OC)c(Br)c2Br)cc1 | 11.3 |
| COc1cc(/C=N/NC(=S)Nc2ccc(Cl)cc2)c(Br)c(Br)c1OC | 10.1 |
| CCOC(=O)c1ccc(NC(=S)N/N=C/c2cc(Br)c(OC)c(OC)c2)cc1 | 13.7 |
| Oc1cc(/C=N/NC(=S)Nc2ccccc2)cc(Br)c1O | 22.7 |

System: not listed separately
Test: Cytotoxicity against human HL7702 cells assessed as cell growth inhibition at 20 uM incubated for 48 hrs by MTT assay relative to control
Type: cell-based
Conditions: HL7702 (L02) cells

| SMILES | inhibition at 48 h, 20 µM [%] |
| --- | --- |
| COc1cc(/C=N/NC(=S)NCCCN2CCOCC2)c(Br)c(Br)c1OC | 51 |
| CCOC(=O)c1ccc(NC(=S)N/N=C/c2cc(OC)c(OC)c(Br)c2Br)cc1 | 97.7 |
| COc1cc(/C=N/NC(=S)Nc2ccc(Cl)cc2)c(Br)c(Br)c1OC | 85.5 |
| CCOC(=O)c1ccc(NC(=S)N/N=C/c2cc(Br)c(OC)c(OC)c2)cc1 | 84 |
| Oc1cc(/C=N/NC(=S)Nc2ccccc2)cc(Br)c1O | 86.4 |
| COc1cc(/C=N/NC(N)=S)c(Br)c(Br)c1O | < 0 |

System: HepG2
Test: Antiproliferative activity against human HepG2 cells assessed as cell growth inhibition incubated for 48 hrs by MTT assay
Type: functional, cell-based
Conditions: HepG2, 48 h
Outline: as §1

| SMILES | IC50 [µM] |
| --- | --- |
| COc1cc(/C=N/NC(=S)NCCCN2CCOCC2)c(Br)c(Br)c1OC | 26.3 |
| O=C(c1cc(Cc2n[nH]c(=O)c3ccccc23)ccc1F)N1CCN(C(=O)C2CC2)CC1 [OLAPARIB] | 42.4 |
| CCOC(=O)c1ccc(NC(=S)N/N=C/c2cc(OC)c(OC)c(Br)c2Br)cc1 | 10.5 |
| COc1cc(/C=N/NC(=S)Nc2ccc(Cl)cc2)c(Br)c(Br)c1OC | 13.4 |
| CCOC(=O)c1ccc(NC(=S)N/N=C/c2cc(Br)c(OC)c(OC)c2)cc1 | 8.55 |
| Oc1cc(/C=N/NC(=S)Nc2ccccc2)cc(Br)c1O | 9.29 |

System: Bel-7402
Test: Antiproliferative activity against human Bel-7402 cells assessed as cell growth inhibition at 20 uM incubated for 48 hrs by MTT assay relative to control
Type: functional
Conditions: not given

| SMILES | inhibition at 20 µM [%] |
| --- | --- |
| COc1cc(/C=N/NC(=S)NCCCN2CCOCC2)c(Br)c(Br)c1OC | 89.7 |
| CCOC(=O)c1ccc(NC(=S)N/N=C/c2cc(OC)c(OC)c(Br)c2Br)cc1 | 71.9 |
| COc1cc(/C=N/NC(=S)Nc2ccc(Cl)cc2)c(Br)c(Br)c1OC | 51.5 |
| CCOC(=O)c1ccc(NC(=S)N/N=C/c2cc(Br)c(OC)c(OC)c2)cc1 | 39.4 |
| Oc1cc(/C=N/NC(=S)Nc2ccccc2)cc(Br)c1O | 63.5 |
| COc1cc(/C=N/NC(N)=S)c(Br)c(Br)c1O | 44.8 |

System: Bel-7402
Test: Antiproliferative activity against human Bel-7402 cells assessed as cell growth inhibition incubated for 48 hrs by MTT assay
Type: functional, cell-based
Conditions: Bel-7402, 48 h
Outline: as §1

| SMILES | IC50 [µM] |
| --- | --- |
| COc1cc(/C=N/NC(=S)NCCCN2CCOCC2)c(Br)c(Br)c1OC | 24 |
| O=C(c1cc(Cc2n[nH]c(=O)c3ccccc23)ccc1F)N1CCN(C(=O)C2CC2)CC1 [OLAPARIB] | 35.5 |
| CCOC(=O)c1ccc(NC(=S)N/N=C/c2cc(OC)c(OC)c(Br)c2Br)cc1 | 6.89 |
| COc1cc(/C=N/NC(=S)Nc2ccc(Cl)cc2)c(Br)c(Br)c1OC | 13.9 |
| CCOC(=O)c1ccc(NC(=S)N/N=C/c2cc(Br)c(OC)c(OC)c2)cc1 | 9.87 |
| Oc1cc(/C=N/NC(=S)Nc2ccccc2)cc(Br)c1O | 13.1 |

System: L02
Test: Cytotoxicity against human HL7702 cells assessed as cell growth inhibition incubated for 48 hrs by MTT assay
Type: cell-based
Conditions: L02, 48 h
Outline: as §1

| SMILES | IC50 [µM] |
| --- | --- |
| COc1cc(/C=N/NC(=S)NCCCN2CCOCC2)c(Br)c(Br)c1OC | 28.9 |
| O=C(c1cc(Cc2n[nH]c(=O)c3ccccc23)ccc1F)N1CCN(C(=O)C2CC2)CC1 [OLAPARIB] | 25.8 |
| CCOC(=O)c1ccc(NC(=S)N/N=C/c2cc(OC)c(OC)c(Br)c2Br)cc1 | 9.96 |
| COc1cc(/C=N/NC(=S)Nc2ccc(Cl)cc2)c(Br)c(Br)c1OC | 3.5 |
| CCOC(=O)c1ccc(NC(=S)N/N=C/c2cc(Br)c(OC)c(OC)c2)cc1 | 8.8 |
| Oc1cc(/C=N/NC(=S)Nc2ccccc2)cc(Br)c1O | 13.4 |

System: SK-OV-3
Test: Antiproliferative activity against human SK-OV-3 cells assessed as cell growth inhibition at 20 uM incubated for 48 hrs by MTT assay relative to control
Type: functional
Conditions: not given

| SMILES | inhibition at 20 µM [%] |
| --- | --- |
| COc1cc(/C=N/NC(=S)NCCCN2CCOCC2)c(Br)c(Br)c1OC | 71.5 |
| CCOC(=O)c1ccc(NC(=S)N/N=C/c2cc(OC)c(OC)c(Br)c2Br)cc1 | 70 |
| COc1cc(/C=N/NC(=S)Nc2ccc(Cl)cc2)c(Br)c(Br)c1OC | 81.2 |
| CCOC(=O)c1ccc(NC(=S)N/N=C/c2cc(Br)c(OC)c(OC)c2)cc1 | 60.4 |
| Oc1cc(/C=N/NC(=S)Nc2ccccc2)cc(Br)c1O | 76.2 |
| COc1cc(/C=N/NC(N)=S)c(Br)c(Br)c1O | 28 |

System: not listed separately
Test: Toxicity in Balb/c nude mouse xenografted with human SKOV3 cells assessed as change in body weight at 25 mg/kg, po for 21 days and measured every third day
Type: organism-based
Conditions: in vivo, 504 h, time 21 day
Outline: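 Female BALB/c nu/nu mice, 6-8 weeks old, kept under SPF conditions. Each received 5×10^6 SK-OV-3 cells s.c. At 80–120 mm3 tumour volume, mice were split into four groups (n=6). […] Caliper measurement every three days; volume = X × (Y2/2).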

| SMILES | Activity |
| --- | --- |
| O=C(c1cc(Cc2n[nH]c(=O)c3ccccc23)ccc1F)N1CCN(C(=O)C2CC2)CC1 [OLAPARIB] | Non-Toxic |

Biological target: Poly [ADP-ribose] polymerase 2 (Homo sapiens, UniProt Q9UGN5)
Sequence (Q9UGN5 whole entry): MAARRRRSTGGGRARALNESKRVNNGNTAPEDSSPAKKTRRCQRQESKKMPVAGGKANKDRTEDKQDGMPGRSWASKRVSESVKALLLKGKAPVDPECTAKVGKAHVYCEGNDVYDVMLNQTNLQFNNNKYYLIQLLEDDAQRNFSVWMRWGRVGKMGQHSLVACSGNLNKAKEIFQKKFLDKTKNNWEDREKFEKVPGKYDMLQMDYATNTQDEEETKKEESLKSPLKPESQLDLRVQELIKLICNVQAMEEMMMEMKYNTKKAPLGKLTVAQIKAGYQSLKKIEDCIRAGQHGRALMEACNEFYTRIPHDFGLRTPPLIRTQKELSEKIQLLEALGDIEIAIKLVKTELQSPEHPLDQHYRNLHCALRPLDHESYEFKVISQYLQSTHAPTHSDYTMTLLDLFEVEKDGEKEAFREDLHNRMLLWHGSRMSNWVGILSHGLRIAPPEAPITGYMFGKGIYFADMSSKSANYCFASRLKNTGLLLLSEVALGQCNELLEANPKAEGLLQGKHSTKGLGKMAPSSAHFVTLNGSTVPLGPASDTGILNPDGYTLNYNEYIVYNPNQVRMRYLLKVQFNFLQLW
Test: Inhibition of human recombinant N-terminal GST-tagged PARP-2 expressed in Baculovirus infected Sf9 cells assessed as reduction in NAD+-dependent ADP ribosylation using histone mixture (H2A and H2B) as substrate in presence of activated DNA incubated for 30 mins by chemiluminescence assay
Conditions: not given

| SMILES | IC50 [µM] |
| --- | --- |
| COc1cc(/C=N/NC(=S)NCCCN2CCOCC2)c(Br)c(Br)c1OC | > 1 |
| CCOC(=O)c1ccc(NC(=S)N/N=C/c2cc(OC)c(OC)c(Br)c2Br)cc1 | > 1 |
| COc1cc(/C=N/NC(N)=S)c(Br)c(Br)c1O | > 1 |

Biological target: T1, Poly [ADP-ribose] polymerase 1
Conditions: dose 100.0 nM, time 30.0 min

| SMILES | inhibition [%] |
| --- | --- |
| COc1cc(/C=N/NC(=S)NCCCN2CCOCC2)c(Br)c(Br)c1OC | 51.5 |
| CCOC(=O)c1ccc(NC(=S)N/N=C/c2cc(OC)c(OC)c(Br)c2Br)cc1 | 72.2 |
| COc1cc(/C=N/NC(=S)Nc2ccc(Cl)cc2)c(Br)c(Br)c1OC | 38.2 |
| CCOC(=O)c1ccc(NC(=S)N/N=C/c2cc(Br)c(OC)c(OC)c2)cc1 | 43.7 |
| Oc1cc(/C=N/NC(=S)Nc2ccccc2)cc(Br)c1O | 28 |
| COc1cc(/C=N/NC(N)=S)c(Br)c(Br)c1O | 61 |
